{"source": "ChEMBL document CHEMBL5653631", "about": "“A Potent and Selective ULK1 Inhibitor Suppresses Autophagy and Sensitizes Cancer Cells to Nutrient Stress” (iScience, 2018)", "key": {"[1]": {"biological_target": "Receptor tyrosine-protein kinase erbB-2 (Homo sapiens) (UniProt P04626)", "sequence (P04626 whole entry)": "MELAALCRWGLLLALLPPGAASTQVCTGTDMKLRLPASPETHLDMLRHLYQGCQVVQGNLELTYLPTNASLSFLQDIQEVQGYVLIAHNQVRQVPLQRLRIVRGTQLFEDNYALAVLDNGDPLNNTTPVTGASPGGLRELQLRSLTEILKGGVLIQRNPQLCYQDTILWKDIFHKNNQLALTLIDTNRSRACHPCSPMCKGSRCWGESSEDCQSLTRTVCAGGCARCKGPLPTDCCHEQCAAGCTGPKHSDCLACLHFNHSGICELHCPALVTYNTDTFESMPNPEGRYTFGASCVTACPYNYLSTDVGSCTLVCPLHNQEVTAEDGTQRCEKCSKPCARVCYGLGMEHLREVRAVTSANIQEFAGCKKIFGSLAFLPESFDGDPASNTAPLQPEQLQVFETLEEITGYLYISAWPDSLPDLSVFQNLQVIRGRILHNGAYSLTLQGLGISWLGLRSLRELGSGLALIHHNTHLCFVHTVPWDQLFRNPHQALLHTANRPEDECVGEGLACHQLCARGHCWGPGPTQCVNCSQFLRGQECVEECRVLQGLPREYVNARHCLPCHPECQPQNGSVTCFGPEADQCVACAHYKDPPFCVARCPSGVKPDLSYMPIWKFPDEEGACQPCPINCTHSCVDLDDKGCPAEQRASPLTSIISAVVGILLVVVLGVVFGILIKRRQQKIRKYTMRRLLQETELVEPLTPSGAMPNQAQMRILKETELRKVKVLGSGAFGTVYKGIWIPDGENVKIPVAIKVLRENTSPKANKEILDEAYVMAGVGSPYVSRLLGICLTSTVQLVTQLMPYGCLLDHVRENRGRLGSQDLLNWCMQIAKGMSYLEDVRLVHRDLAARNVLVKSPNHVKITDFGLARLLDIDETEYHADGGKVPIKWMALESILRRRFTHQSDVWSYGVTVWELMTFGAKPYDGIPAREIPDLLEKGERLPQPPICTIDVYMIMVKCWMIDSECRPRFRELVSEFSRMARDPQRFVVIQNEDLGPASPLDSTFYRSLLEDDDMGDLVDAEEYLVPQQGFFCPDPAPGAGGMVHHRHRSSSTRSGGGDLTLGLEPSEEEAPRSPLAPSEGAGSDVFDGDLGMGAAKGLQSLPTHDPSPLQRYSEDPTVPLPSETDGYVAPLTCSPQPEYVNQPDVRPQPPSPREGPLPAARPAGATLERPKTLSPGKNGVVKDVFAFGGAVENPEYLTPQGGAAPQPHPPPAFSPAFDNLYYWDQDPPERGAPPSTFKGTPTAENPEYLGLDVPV", "assay": "Inhibition of human recombinant ErbB2 at 500 nM in presence of ATP by radiometric assay relative to control"}, "[2]": {"biological_target": "Fibroblast growth factor receptor 3 (Homo sapiens) (UniProt P22607)", "sequence (P22607 23-806 limits assumed)": "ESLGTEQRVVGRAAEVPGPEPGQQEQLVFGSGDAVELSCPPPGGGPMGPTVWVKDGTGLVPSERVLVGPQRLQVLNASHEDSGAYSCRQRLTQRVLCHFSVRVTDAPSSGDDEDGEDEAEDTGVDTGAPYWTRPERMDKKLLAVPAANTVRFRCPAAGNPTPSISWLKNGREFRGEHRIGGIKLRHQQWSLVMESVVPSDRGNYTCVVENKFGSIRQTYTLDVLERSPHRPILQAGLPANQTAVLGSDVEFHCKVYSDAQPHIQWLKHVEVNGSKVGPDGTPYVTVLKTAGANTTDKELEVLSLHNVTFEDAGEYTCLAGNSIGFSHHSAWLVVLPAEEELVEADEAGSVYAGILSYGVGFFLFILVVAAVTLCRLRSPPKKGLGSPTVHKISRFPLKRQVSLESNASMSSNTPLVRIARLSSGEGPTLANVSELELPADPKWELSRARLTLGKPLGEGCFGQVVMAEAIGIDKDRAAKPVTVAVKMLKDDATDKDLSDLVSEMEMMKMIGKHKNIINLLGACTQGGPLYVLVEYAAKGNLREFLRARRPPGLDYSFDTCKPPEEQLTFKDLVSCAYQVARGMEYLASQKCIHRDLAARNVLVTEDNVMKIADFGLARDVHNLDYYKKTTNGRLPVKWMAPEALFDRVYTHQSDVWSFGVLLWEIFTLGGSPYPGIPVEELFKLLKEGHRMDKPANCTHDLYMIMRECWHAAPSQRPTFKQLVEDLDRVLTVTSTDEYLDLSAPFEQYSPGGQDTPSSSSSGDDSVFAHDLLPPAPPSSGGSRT", "assay": "Inhibition of human recombinant FGFR3 at 500 nM in presence of ATP by radiometric assay relative to control"}, "[3]": {"biological_target": "Protein-tyrosine kinase 2-beta (Homo sapiens) (UniProt Q14289)", "sequence (Q14289 whole entry, looked up)": "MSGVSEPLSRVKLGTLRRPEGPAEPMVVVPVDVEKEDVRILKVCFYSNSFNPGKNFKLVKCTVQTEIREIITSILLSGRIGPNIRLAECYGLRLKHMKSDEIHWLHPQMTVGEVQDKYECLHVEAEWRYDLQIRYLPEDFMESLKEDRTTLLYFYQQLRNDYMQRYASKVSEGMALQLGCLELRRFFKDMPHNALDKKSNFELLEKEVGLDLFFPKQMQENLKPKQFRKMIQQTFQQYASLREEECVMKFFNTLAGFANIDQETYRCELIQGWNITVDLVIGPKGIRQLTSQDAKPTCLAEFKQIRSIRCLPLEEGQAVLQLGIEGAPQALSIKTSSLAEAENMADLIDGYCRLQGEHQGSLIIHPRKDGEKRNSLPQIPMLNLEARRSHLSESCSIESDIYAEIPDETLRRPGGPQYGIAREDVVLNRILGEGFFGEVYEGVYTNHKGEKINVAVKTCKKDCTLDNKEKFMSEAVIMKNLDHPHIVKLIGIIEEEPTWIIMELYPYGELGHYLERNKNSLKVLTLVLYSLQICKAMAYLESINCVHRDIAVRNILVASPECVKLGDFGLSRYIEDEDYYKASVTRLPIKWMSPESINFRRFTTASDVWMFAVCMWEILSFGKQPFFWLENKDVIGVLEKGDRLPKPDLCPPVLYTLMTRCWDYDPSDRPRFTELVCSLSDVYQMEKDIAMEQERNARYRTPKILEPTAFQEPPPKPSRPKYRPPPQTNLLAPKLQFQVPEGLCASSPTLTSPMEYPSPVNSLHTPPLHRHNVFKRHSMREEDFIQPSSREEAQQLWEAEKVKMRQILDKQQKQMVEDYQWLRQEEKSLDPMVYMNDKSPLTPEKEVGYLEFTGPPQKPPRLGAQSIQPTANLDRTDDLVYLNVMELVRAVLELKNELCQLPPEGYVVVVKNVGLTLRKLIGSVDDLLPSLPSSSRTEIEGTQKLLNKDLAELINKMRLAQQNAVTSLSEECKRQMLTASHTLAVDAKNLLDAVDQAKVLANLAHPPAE", "assay": "Inhibition of human recombinant PYK2 at 500 nM in presence of ATP by radiometric assay relative to control"}, "[4]": {"biological_target": "T1, Ephrin type-B receptor 3 (Homo sapiens) (UniProt P54753)", "T1 sequence (whole entry)": "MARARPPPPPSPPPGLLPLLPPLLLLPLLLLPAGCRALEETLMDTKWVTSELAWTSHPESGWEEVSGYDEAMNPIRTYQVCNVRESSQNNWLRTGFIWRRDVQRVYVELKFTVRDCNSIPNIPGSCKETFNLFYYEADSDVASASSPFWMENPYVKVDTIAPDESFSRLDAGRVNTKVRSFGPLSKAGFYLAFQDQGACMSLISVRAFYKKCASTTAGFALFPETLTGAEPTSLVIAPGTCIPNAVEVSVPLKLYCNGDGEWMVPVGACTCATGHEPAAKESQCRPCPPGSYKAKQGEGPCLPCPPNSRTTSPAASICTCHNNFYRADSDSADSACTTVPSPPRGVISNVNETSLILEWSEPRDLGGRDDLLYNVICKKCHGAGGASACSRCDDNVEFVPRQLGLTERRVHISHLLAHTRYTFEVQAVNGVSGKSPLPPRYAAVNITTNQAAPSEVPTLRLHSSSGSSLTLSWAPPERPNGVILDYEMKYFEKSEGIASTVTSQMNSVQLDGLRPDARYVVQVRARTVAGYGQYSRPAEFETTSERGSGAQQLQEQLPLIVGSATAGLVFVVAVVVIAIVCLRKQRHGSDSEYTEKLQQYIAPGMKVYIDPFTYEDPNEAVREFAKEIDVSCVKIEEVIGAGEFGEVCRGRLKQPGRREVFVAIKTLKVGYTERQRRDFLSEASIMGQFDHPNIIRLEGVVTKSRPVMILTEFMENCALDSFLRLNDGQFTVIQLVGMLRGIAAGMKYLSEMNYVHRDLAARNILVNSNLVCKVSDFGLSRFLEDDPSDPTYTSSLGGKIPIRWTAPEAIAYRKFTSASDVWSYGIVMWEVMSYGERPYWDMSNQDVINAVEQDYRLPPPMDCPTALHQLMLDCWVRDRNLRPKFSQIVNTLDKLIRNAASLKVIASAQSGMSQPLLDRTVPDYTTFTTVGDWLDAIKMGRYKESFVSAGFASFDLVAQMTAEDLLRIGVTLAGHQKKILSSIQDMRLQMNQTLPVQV", "assay": "Inhibition of human recombinant EphB3 at 500 nM related to control ULK1"}, "[5]": {"biological_target": "T2, Serine/threonine-protein kinase Nek2 (Homo sapiens) (UniProt P51955)", "T2 sequence (whole entry)": "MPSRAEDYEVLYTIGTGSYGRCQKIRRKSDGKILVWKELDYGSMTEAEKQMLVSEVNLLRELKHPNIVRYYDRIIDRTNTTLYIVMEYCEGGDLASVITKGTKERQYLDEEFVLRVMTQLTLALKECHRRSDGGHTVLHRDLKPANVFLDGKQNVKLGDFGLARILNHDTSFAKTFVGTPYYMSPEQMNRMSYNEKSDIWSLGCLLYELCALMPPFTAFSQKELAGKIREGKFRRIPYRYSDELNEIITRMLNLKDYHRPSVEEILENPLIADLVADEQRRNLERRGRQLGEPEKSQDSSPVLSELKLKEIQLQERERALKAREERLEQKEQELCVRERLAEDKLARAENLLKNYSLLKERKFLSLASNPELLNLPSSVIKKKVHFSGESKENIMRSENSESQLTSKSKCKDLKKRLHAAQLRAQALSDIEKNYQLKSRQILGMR", "assay": "Inhibition of human recombinant NEK2 at 500 nM related to control ULK1"}, "[6]": {"biological_target": "Serine/threonine-protein kinase D2 (Homo sapiens) (UniProt Q9BZL6)", "assay": "Inhibition of human recombinant PKD2 at 500 nM in presence of ATP by radiometric assay relative to control"}, "[7]": {"biological_target": "Tyrosine-protein kinase ABL2 (Homo sapiens) (UniProt P42684)", "assay": "Inhibition of human recombinant ABL2 at 15 nM in presence of ATP by radiometric assay relative to control", "method_in_brief": "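Panel of 327 recombinant human kinases in radiometric activity assays, each screened in duplicate at a single inhibitor concentration; percent activity remaining relative to vehicle control, percent inhibition taken as 100 minus activity remaining.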"}, "[8]": {"biological_target": "Calcium/calmodulin-dependent protein kinase type 1D (Homo sapiens) (UniProt Q8IU85)", "sequence (Q8IU85 whole entry, looked up)": "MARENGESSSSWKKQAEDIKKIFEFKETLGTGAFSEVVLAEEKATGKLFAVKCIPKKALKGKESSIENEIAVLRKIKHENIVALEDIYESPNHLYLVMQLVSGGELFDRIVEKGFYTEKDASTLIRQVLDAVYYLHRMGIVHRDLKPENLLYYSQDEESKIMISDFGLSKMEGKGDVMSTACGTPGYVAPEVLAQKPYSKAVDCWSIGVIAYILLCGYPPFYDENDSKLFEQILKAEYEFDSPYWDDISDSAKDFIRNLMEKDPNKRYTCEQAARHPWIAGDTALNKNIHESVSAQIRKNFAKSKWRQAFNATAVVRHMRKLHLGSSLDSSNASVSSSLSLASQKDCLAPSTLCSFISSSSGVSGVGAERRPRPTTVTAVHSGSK", "assay": "Inhibition of human recombinant CaMK1d at 15 nM in presence of ATP by radiometric assay relative to control"}, "Homo sapiens": {"species_on_record": "Homo sapiens", "assay": "Inhibition of human recombinant CK1d at 15 nM in presence of ATP by radiometric assay relative to control"}, "[9]": {"biological_target": "Focal adhesion kinase 1 (Homo sapiens) (UniProt Q05397)", "sequence (Q05397 2-1052 limits assumed)": "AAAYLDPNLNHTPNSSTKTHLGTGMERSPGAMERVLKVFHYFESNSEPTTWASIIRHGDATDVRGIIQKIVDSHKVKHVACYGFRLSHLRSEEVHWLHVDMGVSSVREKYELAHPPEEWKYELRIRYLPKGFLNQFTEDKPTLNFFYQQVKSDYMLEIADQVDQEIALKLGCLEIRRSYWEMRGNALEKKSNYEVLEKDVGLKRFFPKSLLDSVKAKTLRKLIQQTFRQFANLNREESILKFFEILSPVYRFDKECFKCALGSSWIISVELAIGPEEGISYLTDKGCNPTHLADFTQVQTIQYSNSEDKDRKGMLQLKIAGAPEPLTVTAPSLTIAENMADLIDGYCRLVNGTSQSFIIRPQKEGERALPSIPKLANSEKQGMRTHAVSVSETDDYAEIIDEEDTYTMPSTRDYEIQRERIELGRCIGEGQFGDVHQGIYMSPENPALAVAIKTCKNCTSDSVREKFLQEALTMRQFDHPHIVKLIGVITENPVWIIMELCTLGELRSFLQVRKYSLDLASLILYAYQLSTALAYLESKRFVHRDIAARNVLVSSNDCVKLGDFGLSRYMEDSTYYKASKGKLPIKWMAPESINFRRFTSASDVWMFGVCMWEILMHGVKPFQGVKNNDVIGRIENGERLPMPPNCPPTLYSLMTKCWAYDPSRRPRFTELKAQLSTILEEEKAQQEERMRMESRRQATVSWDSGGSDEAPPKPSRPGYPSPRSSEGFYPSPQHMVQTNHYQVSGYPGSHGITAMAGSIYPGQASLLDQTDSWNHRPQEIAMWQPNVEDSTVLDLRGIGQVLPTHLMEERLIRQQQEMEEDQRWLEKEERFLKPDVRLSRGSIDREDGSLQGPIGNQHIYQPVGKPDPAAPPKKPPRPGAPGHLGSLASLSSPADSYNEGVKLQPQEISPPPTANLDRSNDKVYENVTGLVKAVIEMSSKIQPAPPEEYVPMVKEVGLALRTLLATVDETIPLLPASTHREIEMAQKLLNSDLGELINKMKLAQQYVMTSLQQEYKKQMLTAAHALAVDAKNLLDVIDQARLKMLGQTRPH", "assay": "Inhibition of human recombinant FAK at 15 nM related to control ULK1"}, "[10]": {"biological_target": "Serine/threonine-protein kinase PLK2 (Homo sapiens) (UniProt Q9NYY3)", "assay": "Inhibition of human recombinant PLK2 at 15 nM related to control ULK1"}, "[11]": {"biological_target": "T3, Serine/threonine-protein kinase Sgk3 (Homo sapiens) (UniProt Q96BR1)", "T3 sequence (whole entry)": "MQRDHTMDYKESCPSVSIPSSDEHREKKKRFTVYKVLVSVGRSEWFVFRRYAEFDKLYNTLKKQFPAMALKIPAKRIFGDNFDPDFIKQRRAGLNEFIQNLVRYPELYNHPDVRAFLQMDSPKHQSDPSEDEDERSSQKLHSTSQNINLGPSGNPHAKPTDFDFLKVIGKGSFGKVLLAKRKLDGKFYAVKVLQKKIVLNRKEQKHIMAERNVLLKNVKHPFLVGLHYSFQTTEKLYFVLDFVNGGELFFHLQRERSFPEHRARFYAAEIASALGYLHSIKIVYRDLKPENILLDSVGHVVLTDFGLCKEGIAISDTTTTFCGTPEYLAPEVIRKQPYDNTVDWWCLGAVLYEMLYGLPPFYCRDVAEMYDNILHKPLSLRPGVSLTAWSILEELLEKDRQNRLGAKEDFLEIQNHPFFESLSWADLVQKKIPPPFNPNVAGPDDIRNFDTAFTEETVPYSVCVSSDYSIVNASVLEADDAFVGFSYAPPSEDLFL", "assay": "Inhibition of human recombinant SGK3 at 15 nM related to control ULK1"}, "[12]": {"biological_target": "Proto-oncogene tyrosine-protein kinase receptor Ret (Homo sapiens) (UniProt P07949)", "assay": "Inhibition of human recombinant RET at 40 nM in presence of ATP by radiometric assay relative to control"}, "[13]": {"biological_target": "Myosin light chain kinase, smooth muscle (Homo sapiens) (UniProt Q15746)", "assay": "Inhibition of human recombinant smMLCK at 40 nM in presence of ATP by radiometric assay relative to control"}}, "data": [{"smiles": "CNC(=O)c1ccccc1Oc1nc(Nc2cc(OC)c(OC)c(OC)c2)ncc1Br", "values": [{"measurement": "inhibition", "setting": "[1]", "value": 0, "unit": "%"}, {"measurement": "inhibition", "setting": "[2]", "value": 42, "unit": "%"}, {"measurement": "inhibition", "setting": "[3]", "value": 53, "unit": "%"}, {"measurement": "fold change (FC)", "setting": "[4]", "value": 0}, {"measurement": "fold change (FC)", "setting": "[5]", "value": 0}, {"measurement": "inhibition", "setting": "[6]", "value": 12, "unit": "%"}]}, {"smiles": "CC(C)[C@H](NC(=O)c1cc(-c2cnn3cc(-c4ccc(OCCN5CCCCC5)cc4)cnc23)cs1)C(F)(F)F", "values": [{"measurement": "inhibition", "setting": "[7]", "value": 42, "unit": "%"}, {"measurement": "inhibition", "setting": "[8]", "value": 0, "unit": "%"}, {"measurement": "inhibition", "setting": "Homo sapiens", "value": 3, "unit": "%"}, {"measurement": "fold change (FC)", "setting": "[9]", "value": 0}, {"measurement": "fold change (FC)", "setting": "[10]", "value": 0.05}, {"measurement": "fold change (FC)", "setting": "[11]", "value": 0.05}]}, {"smiles": "O=C(N[C@@H](C1CC1)C(F)(F)F)c1cc(-c2cnn3cc(-c4ccc(F)cc4)cnc23)cs1", "values": [{"measurement": "inhibition", "setting": "[12]", "value": 0, "unit": "%"}, {"measurement": "inhibition", "setting": "[13]", "value": 5, "unit": "%"}]}]}
